{"data": "Measurements collected from several papers", "SIRT1": "NAD-dependent protein deacetylase sirtuin-1 (SIRT1, Homo sapiens, UniProt Q96EB6)", "XDH": "Xanthine dehydrogenase/oxidase (XDH, Bos taurus, UniProt P80457)", "SPHK2": "Sphingosine kinase 2 (SPHK2, Homo sapiens, UniProt Q9NRA0)", "SLC7A5": "Large neutral amino acids transporter small subunit 1 (SLC7A5, Homo sapiens, UniProt Q01650)", "note": "Compare with care: the assays were run in different laboratories."}
{"Structure (SMILES)": "CCCCCCCCCCCCNC(=O)NCCCC[C@H](NS(C)(=O)=O)C(=O)N[C@H](C)C(=O)N[C@@H](CCCNC(=N)N)C(N)=O", "target": "SIRT1", "effect on": "enzyme activity", "mode": "inhibitor", "concentration": "10 µM", "inhibition [%]": 38}
{"Structure (SMILES)": "O=Cc1ccc(O)cc1", "target": "XDH", "effect on": "enzyme activity", "mode": "inhibitor", "method": "absorbance", "concentration": "200 µg/mL", "inhibition [%]": 6.5}
{"Structure (SMILES)": "[H]/N=C(\\N)N1CCC[C@H]1c1nc(-c2ccc(OCC=Cc3ccc(C(F)(F)F)cc3)c(C(F)(F)F)c2)no1", "target": "SPHK2", "effect on": "enzyme activity", "mode": "inhibitor", "method": "radiometric", "concentration": "0.3 µM", "inhibition [%]": 75}
{"Structure (SMILES)": "CSSc1ccccc1C(=O)O", "target": "Procathepsin L (CTSL, Homo sapiens, UniProt P07711)", "effect on": "enzyme activity", "mode": "inhibitor", "method": "fluorescence", "concentration": "20 µM", "inhibition [%]": 93}
{"Structure (SMILES)": "O=C(O)c1ccc(O)c(O)c1", "target": "XDH", "effect on": "enzyme activity", "mode": "inhibitor", "method": "absorbance", "concentration": "100 µg/mL", "inhibition [%]": 9.5}
{"Structure (SMILES)": "CCCCCC1CC(=O)c2cc(OC)ccc2O1 (centres unmarked)", "target": "SIRT1", "effect on": "enzyme activity", "mode": "inhibitor", "method": "fluorescence", "concentration": "200 µM", "inhibition [%]": 10.3}
{"Structure (SMILES)": "[H]/N=C(\\N)N1CCC[C@H]1c1nc(-c2ccc(OCC=Cc3ccc(F)cc3)c(C(F)(F)F)c2)no1", "target": "SPHK2", "effect on": "enzyme activity", "mode": "inhibitor", "method": "radiometric", "concentration": "0.3 µM", "inhibition [%]": 57}
{"Structure (SMILES)": "CCCC(=S)NCCCC[C@H](NS(C)(=O)=O)C(=O)N[C@H](C)C(=O)N[C@@H](CCCNC(=N)N)C(N)=O", "target": "SIRT1", "effect on": "enzyme activity", "mode": "inhibitor", "concentration": "10 µM", "inhibition [%]": 14}
{"Structure (SMILES)": "[H]/N=C(\\N)N1CCC[C@H]1c1nc(-c2ccc(OCC=Cc3ccccc3C(F)(F)F)c(C(F)(F)F)c2)no1", "target": "SPHK2", "effect on": "enzyme activity", "mode": "inhibitor", "method": "radiometric", "concentration": "0.3 µM", "inhibition [%]": 0}
{"Structure (SMILES)": "CCCCCC1CC(=O)c2cc(Br)cc(Br)c2O1 (centres unmarked)", "target": "SIRT1", "effect on": "enzyme activity", "mode": "inhibitor", "method": "fluorescence", "concentration": "200 µM", "inhibition [%]": 0.6}
{"Structure (SMILES)": "CCCC=CCOc1ccc(-c2noc([C@@H]3CCCN3C(=N)N)n2)cc1C(F)(F)F", "target": "SPHK2", "effect on": "enzyme activity", "mode": "inhibitor", "method": "radiometric", "concentration": "0.3 µM", "inhibition [%]": 28}
{"Structure (SMILES)": "O=C(CSc1nc2nccnc2c(=O)n1CCc1ccccc1)Nc1ccccc1", "target": "SPHK2", "effect on": "enzyme activity", "mode": "inhibitor", "concentration": "10 µM", "inhibition [%]": "< 20"}
{"Structure (SMILES)": "CCCCCCCC1CC(=O)c2cc(Cl)cc(Br)c2O1 (centres unmarked)", "target": "SIRT1", "effect on": "enzyme activity", "mode": "inhibitor", "method": "fluorescence", "concentration": "200 µM", "inhibition [%]": 7.5}
{"Structure (SMILES)": "NC(CCOC(=O)c1ccccc1)C(=O)O (centres unmarked)", "target": "SLC7A5", "effect on": "transporter uptake", "mode": "inhibitor", "method": "radiometric", "concentration": "200 µM", "inhibition [%]": 11}
{"Structure (SMILES)": "CCCC1CC(=O)c2cc(Cl)cc(Br)c2O1 (centres unmarked)", "target": "SIRT1", "effect on": "enzyme activity", "mode": "inhibitor", "method": "fluorescence", "concentration": "200 µM", "inhibition [%]": 6.4}
{"Structure (SMILES)": "O=C(NC1CCC1)[C@H](Cc1c[nH]c2ccccc12)NC(=O)[C@H](CCCCNC(=S)NCc1cc(O)no1)NS(=O)(=O)c1cccc(F)c1", "target": "SIRT1", "effect on": "enzyme activity", "mode": "inhibitor", "concentration": "30 µM", "inhibition [%]": 49}
{"Structure (SMILES)": "CC(C)CCn1c(SCC(=O)Nc2ccccc2C(F)(F)F)nc2nccnc2c1=O", "target": "Phosphatidylinositol 4-kinase beta (PI4KB, Homo sapiens, UniProt Q9UBF8)", "effect on": "enzyme activity", "mode": "inhibitor", "concentration": "10 µM", "inhibition [%]": "< 20"}
{"Structure (SMILES)": "CCCCCCCCCCCCCC(=O)NNCCC[C@H](NC(=O)OCc1ccccc1)C(=O)N[C@@H](Cc1c[nH]c2ccccc12)C(=O)NC(C)C", "target": "SIRT1", "effect on": "enzyme activity", "mode": "inhibitor", "concentration": "100 µM", "inhibition [%]": 10}
{"Structure (SMILES)": "COc1ccc(CCc2ccc(-c3noc([C@@H]4CCCN4C(=N)N)n3)cc2C(F)(F)F)cc1", "target": "SPHK2", "effect on": "enzyme activity", "mode": "inhibitor", "method": "radiometric", "concentration": "0.3 µM", "inhibition [%]": 45}
{"Structure (SMILES)": "O=C1C=C(c2ccc(O)c(O)c2)CO1", "target": "XDH", "effect on": "enzyme activity", "mode": "inhibitor", "method": "absorbance", "concentration": "200 µg/mL", "inhibition [%]": 50}
{"Structure (SMILES)": "CCCCCCCCNC(=S)NCCCC[C@H](NS(C)(=O)=O)C(=O)N[C@H](C)C(=O)N[C@@H](CCCNC(=N)N)C(N)=O", "target": "SIRT1", "effect on": "enzyme activity", "mode": "inhibitor", "concentration": "10 µM", "inhibition [%]": 71}
{"Structure (SMILES)": "N[C@@H](Cc1cccc(C(=O)Oc2ccccc2)c1)C(=O)O", "target": "SLC7A5", "effect on": "transporter uptake", "mode": "inhibitor", "method": "radiometric", "concentration": "200 µM", "inhibition [%]": 85}
{"Structure (SMILES)": "O=C(CSc1nc2nccnc2c(=O)n1CCc1ccccc1)Nc1nccs1", "target": "SPHK2", "effect on": "enzyme activity", "mode": "inhibitor", "concentration": "10 µM", "inhibition [%]": 0}
{"Structure (SMILES)": "O=C(NC1CCC1)[C@H](Cc1c[nH]c2ccccc12)NC(=O)[C@H](CCCCNC(=S)NCCc1nnn[nH]1)NS(=O)(=O)c1cccc(F)c1", "target": "SIRT1", "effect on": "enzyme activity", "mode": "inhibitor", "concentration": "1 µM", "inhibition [%]": 7}
{"Structure (SMILES)": "O=C(COc1ccc2cc(C(=O)Nc3ccccc3)ccc2c1)NCc1ccc(O)c(O)c1", "target": "Signal transducer and activator of transcription 5B, SH2 (STAT5B, Homo sapiens, UniProt P51692)", "effect on": "ligand displacement", "method": "FP", "concentration": "100 µM", "inhibition [%]": -2}
{"Structure (SMILES)": "CCCCCCCCCCCCNC(=S)NCCCC[C@H](NC(=O)OCc1ccccc1)C(=O)N[C@@H](Cc1c[nH]c2ccccc12)C(=O)N[C@@H](CCCCN)C(N)=O", "target": "SIRT1", "effect on": "enzyme activity", "mode": "inhibitor", "concentration": "10 µM", "inhibition [%]": 71}
{"Structure (SMILES)": "N[C@@H](Cc1cccc(OC(=O)c2ccccc2)c1)C(=O)O", "target": "SLC7A5", "effect on": "transporter uptake", "mode": "inhibitor", "method": "radiometric", "concentration": "200 µM", "inhibition [%]": 100}
{"Structure (SMILES)": "O=C1CC(CCc2ccccc2)Oc2c(Br)cc(Cl)cc21 (centres unmarked)", "target": "SIRT1", "effect on": "enzyme activity", "mode": "inhibitor", "method": "fluorescence", "concentration": "200 µM", "inhibition [%]": 6.9}
{"Structure (SMILES)": "N[C@@H](CCCCNC(=O)c1ccccc1)C(=O)O", "target": "SLC7A5", "effect on": "transporter uptake", "mode": "inhibitor", "method": "radiometric", "concentration": "200 µM", "inhibition [%]": 38}
{"Structure (SMILES)": "CCCCCCCCCCCCNC(=S)NCCCC[C@H](NC(=O)OCc1ccccc1)C(=O)N[C@@H](C)C(=O)N[C@@H](CCCNC(=N)N)C(N)=O", "target": "SIRT1", "effect on": "enzyme activity", "mode": "inhibitor", "concentration": "1 µM", "inhibition [%]": 61}
{"Structure (SMILES)": "[H]/N=C(/N)N1CCC[C@H]1c1nc(-c2ccc(OCCC=CCCC)c(C(F)(F)F)c2)no1", "target": "SPHK2", "effect on": "enzyme activity", "mode": "inhibitor", "method": "radiometric", "concentration": "0.3 µM", "inhibition [%]": 56}
{"Structure (SMILES)": "O=C1CC(CCNC(=S)NCCCC[C@H](NS(=O)(=O)c2cccc(F)c2)C(=O)N[C@@H](Cc2c[nH]c3ccccc23)C(=O)NC2CCC2)=NO1", "target": "SIRT1", "effect on": "enzyme activity", "mode": "inhibitor", "concentration": "10 µM", "inhibition [%]": 22}
{"Structure (SMILES)": "CCc1ccc(CCc2ccc(-c3noc([C@@H]4CCCN4C(=N)N)n3)cc2C(F)(F)F)cc1", "target": "SPHK2", "effect on": "enzyme activity", "mode": "inhibitor", "method": "radiometric", "concentration": "0.3 µM", "inhibition [%]": 63}
{"Structure (SMILES)": "O=C(CO)c1ccc(O)c(O)c1", "target": "XDH", "effect on": "enzyme activity", "mode": "inhibitor", "method": "absorbance", "concentration": "100 µg/mL", "inhibition [%]": 20}
{"Structure (SMILES)": "O=c1cc(-c2ccccc2)oc2c(Br)cc(Cl)cc12", "target": "SIRT1", "effect on": "enzyme activity", "mode": "inhibitor", "method": "fluorescence", "concentration": "200 µM", "inhibition [%]": 3.1}
{"Structure (SMILES)": "CCCCCCCCCCCCNC(=S)NCCCC[C@H](NC(=O)OCc1ccccc1)C(=O)N[C@@H](CCCCN)C(=O)N[C@@H](CCCNC(=N)N)C(N)=O", "target": "SIRT1", "effect on": "enzyme activity", "mode": "inhibitor", "concentration": "1 µM", "inhibition [%]": 25}
{"Structure (SMILES)": "Cc1ccc(S(=O)(=O)n2cc(CCC3CC(=O)c4cc(Cl)cc(Br)c4O3)c3ccccc32)cc1 (centres unmarked)", "target": "SIRT1", "effect on": "enzyme activity", "mode": "inhibitor", "method": "fluorescence", "concentration": "200 µM", "inhibition [%]": 23}
{"Structure (SMILES)": "CCCCCCCCCCCCNC(=S)NCCCC[C@H](NC(=O)OCc1ccccc1)C(=O)N[C@@H](Cc1c[nH]c2ccccc12)C(=O)N[C@@H](CCC(=O)O)C(N)=O", "target": "SIRT1", "effect on": "enzyme activity", "mode": "inhibitor", "concentration": "1 µM", "inhibition [%]": 28}
{"Structure (SMILES)": "COc1cc(-c2cc(-c3ccc(N4CCNCC4)cc3)cnc2N)cc(OC)c1OC", "target": "Platelet-derived growth factor receptor alpha (PDGFRA, Homo sapiens, UniProt P16234, D842V)", "effect on": "enzyme activity", "mode": "inhibitor", "concentration": "1 µM", "inhibition [%]": 90}
{"Structure (SMILES)": "OCCc1ccc(O)c(O)c1", "target": "XDH", "effect on": "enzyme activity", "mode": "inhibitor", "method": "absorbance", "concentration": "100 µg/mL", "inhibition [%]": 7.3}
{"Structure (SMILES)": "O=C(Nc1ccc(S(=O)(=O)N2CCC(Cl)CC2)cc1)c1ccc([N+](=O)[O-])o1", "target": "Alpha-1B adrenergic receptor (Adra1b, Rattus norvegicus, UniProt P15823)", "effect on": "ligand displacement", "method": "radioligand", "concentration": "10 µM", "inhibition [%]": 13}
{"Structure (SMILES)": "O=Cc1c[nH]c2ccccc12", "target": "XDH", "effect on": "enzyme activity", "mode": "inhibitor", "method": "absorbance", "concentration": "200 µg/mL", "inhibition [%]": 13.1}
{"Structure (SMILES)": "CCCCCC1CC(=O)c2cc(F)cc(F)c2O1 (centres unmarked)", "target": "SIRT1", "effect on": "enzyme activity", "mode": "inhibitor", "method": "fluorescence", "concentration": "200 µM", "inhibition [%]": 0.4}
{"Structure (SMILES)": "OCCc1ccc(O)cc1", "target": "XDH", "effect on": "enzyme activity", "mode": "inhibitor", "method": "absorbance", "concentration": "200 µg/mL", "inhibition [%]": 21.2}
{"Structure (SMILES)": "[H]/N=C(\\N)N1CCC[C@H]1c1nc(-c2ccc(OCCC=Cc3ccc(C(F)(F)F)cc3)c(C(F)(F)F)c2)no1", "target": "SPHK2", "effect on": "enzyme activity", "mode": "inhibitor", "method": "radiometric", "concentration": "0.3 µM", "inhibition [%]": 68}
{"Structure (SMILES)": "O=C(O)c1ccc(O)cc1", "target": "XDH", "effect on": "enzyme activity", "mode": "inhibitor", "method": "absorbance", "concentration": "100 µg/mL", "inhibition [%]": 14.7}
{"Structure (SMILES)": "N[C@@H](CO)C(=O)O", "target": "SLC7A5", "effect on": "transporter uptake", "mode": "inhibitor", "method": "radiometric", "concentration": "200 µM", "inhibition [%]": -1}
